Measurements taken from ChEMBL document CHEMBL4765336, “Discovery of coumarin derivatives as potent and selective cyclin-dependent kinase 9 (CDK9) inhibitors with high antitumour activity” (Eur J Med Chem, 2020).

Assays:
[1] = biological target: CDK9/cyclin T1 (Homo sapiens, UniProt P50750); experiment: Inhibition of CDK9/Cyclin T1 (unknown origin) preincubated for 20 mins followed by ATP addition and measured after 120 mins in presence of [33P-gamma] ATP by hotspot kinase assay; assay type: protein-complex assay
Sequence of CDK9/cyclin T1 (O60563 whole entry): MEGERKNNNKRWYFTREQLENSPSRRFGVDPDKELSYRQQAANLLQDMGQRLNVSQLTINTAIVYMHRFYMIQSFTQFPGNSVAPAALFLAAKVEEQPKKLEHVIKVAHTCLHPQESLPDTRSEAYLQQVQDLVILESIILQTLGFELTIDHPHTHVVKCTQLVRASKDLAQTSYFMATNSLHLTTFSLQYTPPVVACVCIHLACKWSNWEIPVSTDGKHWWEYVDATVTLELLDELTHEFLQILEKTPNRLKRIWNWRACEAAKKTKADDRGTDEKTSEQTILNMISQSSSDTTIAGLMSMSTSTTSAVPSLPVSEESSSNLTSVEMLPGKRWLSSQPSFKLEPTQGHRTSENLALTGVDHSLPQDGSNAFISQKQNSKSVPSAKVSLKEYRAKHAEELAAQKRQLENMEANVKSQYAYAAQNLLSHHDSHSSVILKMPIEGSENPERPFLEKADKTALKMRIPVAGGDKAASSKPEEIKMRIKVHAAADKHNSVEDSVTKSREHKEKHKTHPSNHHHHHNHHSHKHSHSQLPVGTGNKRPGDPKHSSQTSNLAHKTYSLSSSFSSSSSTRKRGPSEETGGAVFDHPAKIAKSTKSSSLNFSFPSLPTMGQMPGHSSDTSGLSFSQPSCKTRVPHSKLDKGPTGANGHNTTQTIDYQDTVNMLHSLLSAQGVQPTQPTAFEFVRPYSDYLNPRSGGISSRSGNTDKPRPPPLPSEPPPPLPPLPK
Sequence of CDK9/cyclin T1 (P50750 whole entry): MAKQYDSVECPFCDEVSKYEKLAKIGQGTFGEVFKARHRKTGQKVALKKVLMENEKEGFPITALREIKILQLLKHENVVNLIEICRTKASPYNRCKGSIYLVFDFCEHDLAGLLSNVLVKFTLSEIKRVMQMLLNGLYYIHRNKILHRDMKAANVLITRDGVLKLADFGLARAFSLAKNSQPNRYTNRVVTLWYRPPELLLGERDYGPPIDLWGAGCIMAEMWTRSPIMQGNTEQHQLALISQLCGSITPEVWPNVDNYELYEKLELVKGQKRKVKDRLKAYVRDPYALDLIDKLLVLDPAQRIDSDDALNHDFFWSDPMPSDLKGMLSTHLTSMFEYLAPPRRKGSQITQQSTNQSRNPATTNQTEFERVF

[2] = test system: MV4-11; experiment: Antiproliferative activity against human MV4-11 cells assessed as inhibition of cell growth incubated for 72 hrs by Celltiter-Glo luminescent assay; assay type: functional, cell-based; details: MV4-11, 72 h
Outline: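 Cells seeded in growth medium and held overnight at 37 °C; medium-only wells served as background. DMSO stocks were diluted in medium to 3× final and added; cells incubated 72 h at 37 °C, 5% CO2. Viability read by CellTiter-Glo luminescence after 60 min at room temperature. IC50 from curve fit, mean of duplicate.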

[3] = biological target: CDK2/Cyclin A2 (Homo sapiens, UniProt P24941); experiment: Inhibition of CDK2/Cyclin A (unknown origin) preincubated for 20 mins followed by ATP addition and measured after 120 mins in presence of [33P-gamma] ATP by hotspot kinase assay; assay type: protein-complex assay
Outline: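 Radiometric filter-binding assay: kinase and substrate in 20 mM Hepes pH 7.5, 10 mM MgCl2, 1 mM EGTA, 0.02% Brij35, 0.02 mg/mL BSA, 0.1 mM Na3VO4, 2 mM DTT, 1% DMSO. Compound (top 1/10/27 μM, 3-fold serial dilutions) preincubated 20 min at 25 °C. ATP plus [γ-33P]ATP added to 10 μM final, reacted 120 min at 25 °C. IC50 from curve fit, duplicate mean.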

[4] = biological target: CDK2/Cyclin A2 (Homo sapiens) (UniProt P24941+P20248); experiment: Inhibition of CDK2/Cyclin A (unknown origin) assessed as enzyme activity at 1 uM preincubated for 20 mins followed by ATP addition and measured after 120 mins in presence of [33P-gamma] ATP by hotspot kinase assay relative to control; assay type: protein-complex assay; set-up: scale not given: the % may be the effect or the level left; details: time 140.0 min
Outline: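 Radiometric filter-binding kinase assay, buffer pH 7.5 with 10 mM MgCl2 and 1% DMSO. Compound tested at a single 1.0 μM, preincubated 20 min at 25 °C. Reaction started with ATP/[γ-33P]ATP at 10 μM final, run 120 min at 25 °C. Remaining % enzyme activity reported, n=2.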

SMILES | IC50 [1] | IC50 [2] | IC50 [3] | Activity [4]
COc1cc(F)ccc1-c1nc(Nc2ccc3c(N4CCN(C)CC4)c(C(C)=O)c(=O)oc3c2)ncc1Cl | 1.7 nM | 1390 nM | 642 nM | 
COc1ccccc1-c1ccnc(Nc2ccc3c(N4CCNCC4)cc(=O)oc3c2)n1 | 25.3 nM | 1340 nM | 3660 nM | 
CC(=O)c1c(N2CCOCC2)c2ccc(Nc3nccc(-c4ccccc4)n3)cc2oc1=O | 228 nM |  |  | 
COc1cc(F)ccc1-c1nc(Nc2ccc3c(N4CCCNCC4)c(C(C)=O)c(=O)oc3c2)ncc1F | 1.6 nM | 420 nM | 496 nM | 
CC(=O)c1c(N2CCOCC2)c2ccc(Nc3nccc(-c4c(F)cccc4F)n3)cc2oc1=O | 267 nM | > 10000 nM |  | 
COc1ccc(F)cc1-c1ccnc(Nc2ccc3c(N4CCOCC4)c(C(C)=O)c(=O)oc3c2)n1 | 21.8 nM | 1740 nM |  | 49.6%
CC(=O)c1c(N2CCOCC2)c2ccc(Nc3nccc(-c4ccccc4[N+](=O)[O-])n3)cc2oc1=O | 2340 nM | > 10000 nM |  | 
COc1cc(F)ccc1-c1ccnc(Nc2ccc3c(N4CCOCC4)cc(=O)oc3c2)n1 | 18.2 nM | 2280 nM | 1330 nM | 
COc1ccccc1-c1cc(Nc2ccc3c(C)c(C(C)=O)c(=O)oc3c2)ncn1 | 37.6 nM | > 10000 nM |  | 64.5%
COc1ccc(-c2ccnc(Nc3ccc4c(N5CCOCC5)c(C(C)=O)c(=O)oc4c3)n2)c(OC)c1 | 54.2 nM | 820 nM |  | 46.3%
COc1ccccc1-c1ccnc(Nc2ccc3c(C)c(C(C)=O)c(=O)oc3c2)n1 | 6.5 nM | 10200 nM | 451 nM | 
CCN1CCN(c2c(C(C)=O)c(=O)oc3cc(Nc4ncc(F)c(-c5ccc(F)cc5OC)n4)ccc23)CC1 | 1.2 nM | 550 nM | 305 nM | 
CCN1CCN(c2c(C(C)=O)c(=O)oc3cc(Nc4nccc(-c5ccc(F)cc5OC)n4)ccc23)CC1 | 10.5 nM | 740 nM |  | 61.8%
CCc1ccccc1-c1ccnc(Nc2ccc3c(N4CCOCC4)c(C(C)=O)c(=O)oc3c2)n1 | 66.5 nM | 9840 nM |  | 40.5%
COc1cc(F)ccc1-c1nc(Nc2ccc3c(N4CCN(C)CC4)c(C(C)=O)c(=O)oc3c2)ncc1F | 1.5 nM | 400 nM | 336 nM | 
COc1ccc(-c2ccnc(Nc3ccc4c(N5CCOCC5)c(C(C)=O)c(=O)oc4c3)n2)cc1 | 81.7 nM | 6490 nM |  | 21.6%
CCc1c(N2CCOCC2)c2ccc(Nc3nccc(-c4ccccc4OC)n3)cc2oc1=O | 67.3 nM | 4720 nM | 10900 nM | 
CCC(=O)c1c(N2CCOCC2)c2ccc(Nc3nccc(-c4ccc(F)cc4OC)n3)cc2oc1=O | 3.6 nM | 430 nM | 1090 nM | 
COc1cc(F)ccc1-c1nc(Nc2ccc3c(N4CCOCC4)cc(=O)oc3c2)ncc1F | 1.6 nM | 3110 nM |  | 22%
CC(=O)c1c(N2CCOCC2)c2ccc(Nc3nccc(-c4ccccc4C)n3)cc2oc1=O | 489 nM |  |  | 
COc1ccccc1-c1cc(Nc2ccc3c(N4CCOCC4)c(C(C)=O)c(=O)oc3c2)ncn1 | 210 nM | > 10000 nM | 3420 nM | 
COc1cc(F)ccc1-c1nc(Nc2ccc3c(N4CCOCC4)c(C(C)=O)c(=O)oc3c2)ncc1Cl | 3.6 nM | 1010 nM | 401 nM | 
CC(=O)c1c(N2CCOCC2)c2ccc(Nc3nccc(-c4ccccc4C(F)(F)F)n3)cc2oc1=O | 2490 nM |  |  | 
CCC(=O)c1c(N2CCOCC2)c2ccc(Nc3ncc(F)c(-c4ccc(F)cc4OC)n3)cc2oc1=O | 0.7 nM | 420 nM | 338 nM | 
COc1ccccc1-c1ccnc(Nc2ccc3c(N4CCCNCC4)cc(=O)oc3c2)n1 | 11.7 nM | 1680 nM | 2060 nM | 
COc1ccccc1-c1ccnc(Nc2ccc3c(N4CCOCC4)c(C(C)=O)c(=O)oc3c2)n1 | 3.1 nM | 1010 nM | 1280 nM | 
